According to ChEMBL document CHEMBL1143716, “Analysis of crucial structural requirements of 2-substituted pyrimido[4,5-b][1,5]oxazocines as NK(1) receptor antagonist by axially chiral derivatives” (Bioorg Med Chem, 2007):

Target: Substance-P receptor (Cavia porcellus) (UniProt P30547)
Test: Antagonist activity at guinea pig NK1 receptor assessed as effect on ileum contractions
Assay type: functional, tissue-based
Summary of the method: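 Guinea pig ileum in organ bath with Tyrode's solution, 32 °C, gassed 95% O2/5% CO2, resting tension 1 g, 20 min equilibration. Pretreated 10 min with at least three concentrations of test compound in DMSO, then cumulative substance P concentration-response curve versus substance P control curve. KB by Schild method; means, n = 3–5.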

Sequence of Substance-P receptor (Cavia porcellus) (P30547 whole entry): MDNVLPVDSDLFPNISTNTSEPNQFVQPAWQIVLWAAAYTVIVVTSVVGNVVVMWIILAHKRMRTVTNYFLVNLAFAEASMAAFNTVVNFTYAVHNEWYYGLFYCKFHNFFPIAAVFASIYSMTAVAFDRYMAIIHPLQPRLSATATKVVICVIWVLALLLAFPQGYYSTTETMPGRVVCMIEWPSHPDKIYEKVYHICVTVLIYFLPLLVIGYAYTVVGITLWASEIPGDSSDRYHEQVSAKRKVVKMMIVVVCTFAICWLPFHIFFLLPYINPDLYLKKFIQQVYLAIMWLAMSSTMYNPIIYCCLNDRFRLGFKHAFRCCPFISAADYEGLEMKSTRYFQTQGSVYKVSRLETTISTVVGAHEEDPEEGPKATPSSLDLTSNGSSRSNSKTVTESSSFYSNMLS

Kb [nM]	SMILES
11.6	Cc1ccccc1-c1ncnc2c1C(=O)N(Cc1cc(C(F)(F)F)cc(C(F)(F)F)c1)CCCO2
0.427	Cc1ccccc1-c1nc(N(C)C)nc2c1C(=O)N(Cc1cc(C(F)(F)F)cc(C(F)(F)F)c1)C[C@H](C)CO2
0.345	CC(=O)N1CCN(c2nc3c(c(-c4ccccc4C)n2)C(=O)N(Cc2cc(C(F)(F)F)cc(C(F)(F)F)c2)C[C@@H](C)CO3)CC1
12.6	Cc1ccccc1-c1ncnc2c1C(=O)N(Cc1cc(C(F)(F)F)cc(C(F)(F)F)c1)C[C@H](C)CO2
0.545	CC(=O)N1C(C)CN(c2nc3c(c(-c4ccccc4C)n2)C(=O)N(Cc2cc(C(F)(F)F)cc(C(F)(F)F)c2)C[C@@H](C)CO3)CC1C (some centres not stated)
0.105	CC(=O)N1CCN(c2nc3c(c(-c4ccccc4C)n2)C(=O)N(Cc2cc(C(F)(F)F)cc(C(F)(F)F)c2)CCCO3)CC1
0.139	CC(=O)N1CCN(c2nc3c(c(-c4ccccc4C)n2)C(=O)N(Cc2cc(C(F)(F)F)cc(C(F)(F)F)c2)C[C@H](C)CO3)CC1
52.9	Cc1ccccc1-c1nc(N(C)C)nc2c1C(=O)N(Cc1cc(C(F)(F)F)cc(C(F)(F)F)c1)C[C@@H](C)CO2
0.679	CC(=O)N1C(C)CN(c2nc3c(c(-c4ccccc4C)n2)C(=O)N(Cc2cc(C(F)(F)F)cc(C(F)(F)F)c2)CCCO3)CC1C (configuration not stated)
0.679	Cc1ccccc1-c1nc(N(C)C)nc2c1C(=O)N(Cc1cc(C(F)(F)F)cc(C(F)(F)F)c1)CCCO2
0.217	CC(=O)N1C(C)CN(c2nc3c(c(-c4ccccc4C)n2)C(=O)N(Cc2cc(C(F)(F)F)cc(C(F)(F)F)c2)C[C@H](C)CO3)CC1C (some centres not stated)
162	Cc1ccccc1-c1ncnc2c1C(=O)N(Cc1cc(C(F)(F)F)cc(C(F)(F)F)c1)C[C@@H](C)CO2
